From PubChem BioAssay
SUMO1 PPI mod – modulators of human SUMO1-mediated protein-protein interactions. P63165. AID 602429. SUMO1 binding to a labelled peptide, TR-FRET, 1 h. inhibition, % at 20 µM. 0.33% of 360,000 active; in the data active means inhibition above about 37%
Target sequence (P63165 whole entry, looked up): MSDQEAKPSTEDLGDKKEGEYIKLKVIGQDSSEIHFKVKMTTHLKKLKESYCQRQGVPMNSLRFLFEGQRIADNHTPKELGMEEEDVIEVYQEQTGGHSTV
Scp1 inh – Scp-1 (human) phosphatase inhibition; Q9GZU7; Recombinant Scp1, phosphopeptide, malachite green phosphate absorbance; inhibition, % at 20 µM; 0.88% of 340,000 active; AID 493091;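 active means inhibition above about 50% at 20 µM, limit read from the data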
Target sequence (Q9GZU7 76-261 limits assumed): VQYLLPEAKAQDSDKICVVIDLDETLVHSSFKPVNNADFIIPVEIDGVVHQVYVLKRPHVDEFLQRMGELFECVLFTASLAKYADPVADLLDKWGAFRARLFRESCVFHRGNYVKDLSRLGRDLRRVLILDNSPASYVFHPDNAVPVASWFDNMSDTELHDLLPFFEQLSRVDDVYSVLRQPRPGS
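Material – SCP-1 phosphatase catalytic domain, residues 76-261 · Buffer or medium – Acidic Tris acetate buffer with magnesium and detergent · Also added – Phospho 17-mer peptide substrate · Compound – single 20 µM dose, 1% DMSO · Times – 45 min room-temperature reaction, 5 min colour, 30 min stabiliser · Technique – Phosphate-binding colour reagent, absorbance read at 630 nm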
STEP block – inhibitors of human striatal-enriched phosphatase STEP; inhibition, % at 20 µM; P54829; recombinant STEP, OMFP fluorogenic substrate, fluorescence; 0.25% of 360,000 active;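 active means inhibition at 20 µM, scaled per plate between control wells, above about 37%, limit read from the data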
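System: STEP phosphatase, cell-free reaction; Buffer or medium: Bis-Tris pH 6.0 buffer with DTT, detergent; Incubation: 20 min at room temperature, dark; Measured by: fluorescence, 480/540 nm.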
GRK2 inh – human GRK2 inhibition via aptamer displacement | 0.59% of 330,000 active | bead flow cytometry, FAM-aptamer displacement from GRK2 | inhibition of aptamer binding, % at 10 µM;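 active means inhibition of aptamer binding above 40%, roughly 3 SD of noise, on plates passing a quality check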;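 further: median bead fluorescence of bound FAM aptamer so fluorescent compounds give negative values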
DNMT1 inh – inhibitors of human DNMT1 | P26358 | DNMT1 molecular beacon, Hinp1I cleavage, fluorescence | inhibition (reported as % activation of signal), % at 10 µM | 0.83% of 360,000 active | AID 588458; in the data active means inhibition above about 50%
LMPTP block – blocks human LMPTP phosphatase; recombinant LMPTP-A, OMFP fluorogenic substrate, fluorescence intensity; 0.22% of 360,000 active; P24666; inhibition, % at 20 µM;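 active means compounds that cut the enzyme signal by at least half of the control window in the single-dose screen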
Target sequence (P24666 whole entry, looked up): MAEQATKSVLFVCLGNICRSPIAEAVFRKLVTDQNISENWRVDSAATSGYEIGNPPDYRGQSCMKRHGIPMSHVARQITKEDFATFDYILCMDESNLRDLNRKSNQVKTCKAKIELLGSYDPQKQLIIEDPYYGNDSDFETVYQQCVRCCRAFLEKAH
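Buffer or medium: Bis-Tris pH 6.0, DTT, detergent; Assay system: LMPTP-A enzyme; Quantity: 0.625 nM enzyme; Detection: endpoint fluorescence intensity; Times: 50 min dark incubation at room temperature; Controls: substrate-only low control, DMSO enzyme-plus-substrate high control; Doses: single 20 µM dose; Read-out: percent inhibition versus substrate-only and uninhibited controls; Reagent: 400 µM OMFP.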
GRK2 CP1 – human GRK2 inhibition confirmation, cherry pick 1. shares compounds with GRK2 inh. bead-bound GRK2, FAM-aptamer displacement, flow cytometry. aptamer displacement, % at 10 µM. 4% of 2,000 active;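 active means aptamer displacement above 40%, near three times the noise of non-fluorescent compounds, on plates passing quality checks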;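 further: negative values mostly reflect intrinsic compound fluorescence rather than true enhancement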
Aptamer quench SP – quenches fluorescent RNA aptamer, GRK2 hit artifact; shares compounds with GRK2 inh; Carboxyfluorescein RNA aptamer on beads, flow cytometry quenching; active compounds read low; fluorescence response (% of DMSO), % at 10 µM; 2,000 tested, under 10 active;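 active means compounds that quench the bead-bound fluorescent RNA probe, cutting fluorescence to under half of the solvent control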;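 further: counterscreen run without GRK2 so only probe quenching by compound is measured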
GRK2 confirm 2 – human GRK2 inhibition confirmation, cherry pick 2; shares compounds with GRK2 inh; bead-bound GRK2, FAM-aptamer displacement, flow cytometry; inhibition of aptamer binding, % at 10 µM; 360 tested, under 10 active;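 active means inhibition of aptamer binding above 40%, about triple the noise seen with nonglowing compounds, on plates passing quality control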;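 further: negative values mostly come from compounds that fluoresce themselves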
FAM quench CP2 – aptamer fluorescence quenching in GRK2 counter-screen; shares compounds with GRK2 inh; carboxyfluorescein RNA aptamer beads, flow cytometry quenching; active compounds read low; fluorescence response vs DMSO, % at 10 µM; 360 tested, under 10 active; AID 588494;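 active means response vs DMSO under 50%, meaning signal dropped by over half, treated as fluorescence quencher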;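 further: labelled aptamer on streptavidin beads without GRK2 as a quench counter-screen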
Of the large screens only hits and unclear results are named; the others gave an inactive call (follow-up assays come after a bar, where shown). Most compounds without a hit are left out; they make up all but 2.1% or so of the library.

O=C1NN(c2ccccc2)C(=O)C1=Cc1ccccc1O	none (no result: Scp1 inh, GRK2 inh)
COCCSc1nnc(NC(=O)CCS(=O)(=O)c2ccccc2)s1	none | GRK2 CP1 inactive | Aptamer quench SP inactive
NC(=O)c1cccc(-c2ccnc3c2CC(C(=O)NCc2ccccc2)O3)c1 (centres undefined)	none (no result: Scp1 inh, GRK2 inh)
COc1ccc2nc(NC(=O)C3CCCN(S(=O)(=O)c4cccc5nonc45)C3)sc2c1 (centres undefined)	GRK2 inh 87.0 | GRK2 CP1 inactive | Aptamer quench SP inactive
CC1(C)CC(=O)C2=C(C1)c1c(ccc3ccccc13)NC2c1ccc(OCC(=O)O)cc1 (centres undefined)	GRK2 inh 78 | GRK2 CP1 inactive | Aptamer quench SP inactive
O=S(=O)(c1cccc(COc2ccc(Cl)cc2Cl)c1)N1CCOCC1	none
COc1ccc(Cl)cc1C(=O)NNC(=S)NC(=O)c1cc(-c2ccccc2)nc2ccccc12	GRK2 inh 43.0 | GRK2 CP1 inactive | Aptamer quench SP inactive
CCOC1=C2[C@@H](CN(S(=O)(=O)c3ccc(C)cc3)[C@H]2c2ccccc2F)[C@H]2C(=O)N(c3ccccc3)C(=O)[C@H]2C1	none (no result: Scp1 inh, GRK2 inh)
CC1CCN(c2nc(/C=C/c3ccccc3)nc3ccccc23)CC1	none
C[C@@H](NC(=O)c1[nH]cnc1C(=O)Nc1cccc(Cl)c1)c1ccccc1	none | GRK2 CP1 inactive | Aptamer quench SP inactive
C[n+]1ccccc1/C=C/c1ccc([N+](=O)[O-])cc1	none
CNC[C@H]1OCc2ccccc2-c2ccccc2C(=O)N([C@@H](C)CO)C[C@H]1C	none (no result: Scp1 inh, GRK2 inh)
O=C(Nc1ccc(Cl)cc1)N1CCN(c2ncccn2)CC1	none
Cn1c(=O)c2[nH]c(SCC(=O)c3ccc(F)cc3)nc2n(C)c1=O	none
Cc1cc(NC(=O)C2CCN(S(=O)(=O)c3cnc[nH]3)CC2)ccc1Br	GRK2 inh 43 | GRK2 CP1 inactive | Aptamer quench SP inactive
CN(Cc1ccccc1)C(=O)c1[nH]cnc1C(=O)Nc1cccc(Cl)c1	none | GRK2 CP1 inactive | Aptamer quench SP inactive
CCOC(=O)[C@]12CCCC=C1N(Cc1ccc(Cl)cc1Cl)C(=O)[C@H](CC(=O)NCc1ccc(OC)c(OC)c1)C2	none (no result: Scp1 inh, STEP block, GRK2 inh, DNMT1 inh)
Cc1ccc(Cn2cc(/C=N/Nc3ccc([N+](=O)[O-])cn3)c3ccccc32)cc1	none
COCCNc1nc(Nc2ccc(Cl)cc2F)c2sccc2n1	none (no result: Scp1 inh, GRK2 inh)
Cc1ccc(CNC(=O)C2CCCN(S(=O)(=O)c3c(C)noc3/C=C/N(C)C)C2)cc1 (centres undefined)	none (no result: GRK2 inh) | GRK2 CP1 inactive | Aptamer quench SP inactive
CCc1nc2ccc(C(=O)Nc3cc(-c4ccccc4)ccc3OC)cn2c1N(C)C(=O)c1cccc(OC)c1	none (no result: Scp1 inh, GRK2 inh)
COc1cccc(C2c3[nH]c4ccccc4c3CCN2C(=O)c2ccccc2F)c1OC (centres undefined)	GRK2 inh 50 | GRK2 CP1 inactive | Aptamer quench SP inactive
Nc1nnc(-c2ccco2)s1	none
O=C(COC(=O)CNC(=O)c1ccccc1)Nc1nnc(-c2ccccc2)o1	none | GRK2 CP1 inactive | Aptamer quench SP inactive
COC(=O)c1cc(Br)c(=O)n(CCN(C(C)C)C(C)C)c1	GRK2 inh 95.0 | GRK2 CP1 inactive | Aptamer quench SP inactive
O=C(Nc1ccccc1C(=O)N1CCOCC1)c1ccc(Br)cc1	GRK2 inh 100.0 | GRK2 confirm 2 inactive | FAM quench CP2 inactive
COc1cc(NC(=O)COc2ccc([N+](=O)[O-])cc2)ccc1NC(=O)c1ccco1	none (no result: Scp1 inh, GRK2 inh)
CCOc1ccc(OCC)c(S(=O)(=O)NCc2ccccc2)c1	GRK2 inh 42 | GRK2 CP1 inactive | Aptamer quench SP inactive
COc1ccc(OC)c(CC(=O)Nc2ccc3c(c2)c(=O)n(C)n3Cc2cccc(C(F)(F)F)c2)c1	none (no result: Scp1 inh, GRK2 inh)
CCN(CC)S(=O)(=O)c1ccc(O)c(C(=O)OCC(=O)N2CCCc3ccccc32)c1	none (no result: Scp1 inh, GRK2 inh)
O=C(O)c1ccccc1Nc1cccc(OCc2ccc3ccccc3n2)c1	none | GRK2 CP1 inactive | Aptamer quench SP inactive
COc1cc(Cl)c(CNC[C@H]2O[C@@H](n3cnc4c(=O)[nH]c(N)nc43)[C@H](O)[C@@H]2O)c(Cl)c1O	none (no result: Scp1 inh, GRK2 inh)
CCOc1ccc(/C=N/NC(=O)c2nnn(-c3nonc3N)c2COc2ccc(F)cc2)cc1	none
O=C(O)c1ccc(N=Nc2c(O)[nH]c3ccc(Br)cc23)cc1	none
CCCc1c(C(=O)N/N=C(\C)CCc2ccccc2)nnn1-c1nonc1N	GRK2 inh 70 | GRK2 CP1 inactive | Aptamer quench SP inactive
OC[C@@H](O)[C@H](O)C(/C=N/Nc1ccccc1)=N\Nc1ccccc1	none | GRK2 CP1 inactive | Aptamer quench SP inactive
O=C(Cc1cccs1)Nc1nc2c(ccc3ccccc32)s1	none | GRK2 confirm 2 inactive | FAM quench CP2 inactive
O=c1cc(OCc2ccccc2)cc[nH]1	GRK2 inh 43.0 | GRK2 confirm 2 inactive | FAM quench CP2 inactive
O=C(CSc1nnc(-c2ccc(O)cc2)n1-c1ccccc1)CC(=O)Nc1ccccc1	GRK2 inh 92 | GRK2 confirm 2 inactive | FAM quench CP2 inactive
CCN(CC)C(=O)CSc1nc2sc3c(c2c(=O)n1CCCOC)CCC3	none | GRK2 confirm 2 inactive | FAM quench CP2 inactive
CC(C)Cc1nnc(NC(=O)CCS(=O)(=O)c2ccc(Cl)cc2)s1	none | GRK2 CP1 inactive | Aptamer quench SP inactive
CCCCNC(=O)COC(=O)c1c2c(nc3ccccc13)/C(=C/c1cccs1)CC2	none
COc1ccc(/C=C/C(=O)c2ccc3ccccc3c2O)cc1CN1CCOCC1	none
Cc1cc(NC(=O)CCCn2nc(C)c([N+](=O)[O-])c2C)no1	GRK2 inh 51 | GRK2 CP1 inactive | Aptamer quench SP inactive
COc1ccc(CC(=O)NCCN2CCOCC2)cc1	none | GRK2 CP1 inactive | Aptamer quench SP inactive
Cc1cc(C(=O)Nc2nncs2)oc1C	GRK2 inh 90.0 | GRK2 CP1 inactive | Aptamer quench SP inactive
CC(=O)c1ccc(OCCCC(=O)NC2=NCCS2)cc1	none | GRK2 CP1 inactive | Aptamer quench SP inactive
CC1=C(C(=O)Nc2cc(C(=O)N(C)Cc3ccccc3)ccc2C)SCCO1	none | GRK2 CP1 inactive | Aptamer quench SP inactive
COc1ccc(Cc2nnc(SC)[nH]c2=O)cc1OC	SUMO1 PPI mod 42, GRK2 inh 51 | GRK2 CP1 inactive | Aptamer quench SP inactive
Clc1cccc(CN2CCSCC2)c1	GRK2 inh 99 | GRK2 CP1 inactive | Aptamer quench SP inactive
